# Screens (PubChem)
# IMP-1 inh-1 – inhibitors of Pseudomonas aeruginosa IMP-1 metallo-beta-lactamase; purified IMP-1, nitrocefin hydrolysis, epi-absorbance fluorescence; inhibition, % at 5.6 µM; actives 0.45% (n = 290,000);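 active = inhibition above the mean plus 3 SD of all compounds in the same screening run, cut at about 4.5% in these data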;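 also: 0% = IMP-1 with DMSO and 100% = DMSO wells lacking enzyme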
#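 Test system: recombinant IMP-1 enzyme, purified / Medium: HEPES buffer pH 7.1 with ZnSO4 and Brij 35 / Doses: single dose, 5.6 µM / Times: 25 °C, 15 min preincubation, 25 min reaction / Detection: Epi-absorbance via hydrolysed-nitrocefin quenching of white-plate fluorescence, 480/530 nm, EDTA stop / Evaluation: percent inhibition from optical density relative to buffer-blank wells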
# VIM-2 inh – inhibitors of Pseudomonas aeruginosa VIM-2 metallo-beta-lactamase; actives 0.89% (n = 290,000); inhibition, % at 5.6 µM; purified VIM-2, nitrocefin hydrolysis, epi-absorbance fluorescence;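 active = inhibition above the mean of all tested compounds plus 3 SD, cutoff set per screening run, cut at about 7.5% in these data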;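 also: red hydrolysis product quenches plate fluorescence so inhibitors raise well fluorescence; 0% = enzyme with DMSO and 100% = DMSO without enzyme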
# Bcl-xL primary – Bcl-xL (human) inhibition; GST-Bcl-xL / FITC-Bim BH3 peptide fluorescence polarization; Q07817; actives 0.7% (n = 320,000); AID 2129; inhibition, % at 10.9 µM;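 active = inhibition above the mean of all tested compounds plus 3 SD, cutoff set per campaign, cut at about 30% in these data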;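 also: 0% = DMSO wells and 100% = unlabeled Bim-BH3 peptide competitor; inhibitors lower millipolarization by displacing the labeled peptide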
# GLD-1 TGE inh – GLD-1-TGE RNA interaction inhibition (C. elegans); purified GLD-1 + fluorescein TGE RNA, fluorescence polarization; inhibition, % at 5.96 µM; actives 0.44% (n = 320,000); AID 2280;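 active = percent inhibition above a per-plate cutoff, the plate mean of test compounds plus 3 SD, cut at about 30% in these data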;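 also: 0% = DMSO wells with GLD-1 and probe and 100% = wells lacking GLD-1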
# EBV gp42 block – EBV gp42 inhibition; Q1HVG2; Fluorescence polarization binding assay, mP read-out; actives 0.42% (n = 220,000); inhibition, % (tested at 21.74 µM); in the data active = inhibition above about 50%
# MEX-5 binding – C. elegans MEX-5 TCR-2 RNA binding activity; AID 1832; actives 0.38% (n = 300,000); MEX-5/FITC-TCR2 RNA binding, fluorescence polarization; hits give low values; Q9XUB2; activity score (negative = inhibition of binding), % at 10 µM;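 active = inhibition past about -25% in most replicates, and total fluorescence under double the plate's negative control median, limit read from the data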;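 also: 0% = DMSO and -100% = 5 µM competing unlabeled TCR2 RNA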
# Target sequence (Q9XUB2 whole entry, looked up): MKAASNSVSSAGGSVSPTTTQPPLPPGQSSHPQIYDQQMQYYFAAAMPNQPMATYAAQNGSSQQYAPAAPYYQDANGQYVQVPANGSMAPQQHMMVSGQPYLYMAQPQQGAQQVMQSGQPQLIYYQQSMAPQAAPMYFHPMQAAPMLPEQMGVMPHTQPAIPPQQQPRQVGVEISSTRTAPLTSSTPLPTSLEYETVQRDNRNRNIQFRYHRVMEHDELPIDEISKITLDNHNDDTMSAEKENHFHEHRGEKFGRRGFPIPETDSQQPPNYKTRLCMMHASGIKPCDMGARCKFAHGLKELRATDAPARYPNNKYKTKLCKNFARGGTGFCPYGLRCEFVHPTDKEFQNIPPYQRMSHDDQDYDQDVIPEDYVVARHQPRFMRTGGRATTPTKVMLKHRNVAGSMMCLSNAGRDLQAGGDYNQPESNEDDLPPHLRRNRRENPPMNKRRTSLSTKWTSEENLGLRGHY
# IMP-1 inh-2 – selectivity counter-screen for VIM-2 inhibitors: IMP-1 metallo-beta-lactamase inhibitors; shares compounds with VIM-2 inh; purified IMP-1, nitrocefin hydrolysis, epi-absorbance fluorescence; inhibition, % at 5.6 µM; 1,300 tested, under 10 active; AID 1856; call rule not given here;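 also: 0% = enzyme with vehicle and 100% = vehicle without enzyme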
# VIM-2 FRET inh – VIM-2 FRET inhibition, artifact counter-screen; AID 1857; inhibition, % at 5.6 µM; actives 23% (n = 1,300); purified VIM-2, CCF2 FRET substrate hydrolysis; shares compounds with VIM-2 inh;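 active = inhibition above the mean of all tested compounds plus 3 SD, cut at about 19% in these data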;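 also: 0% = VIM-2 plus DMSO and 100% = no enzyme wells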
# TEM-1 inh – selectivity counter-screen for VIM-2 inhibitors: E. coli TEM-1 inhibitors; shares compounds with VIM-2 inh; Purified TEM-1, nitrocefin hydrolysis, epi-absorbance fluorescence; inhibition, % at 5.6 µM; actives 3% (n = 1,300); AID 1866;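 active = inhibition above that campaign's mean inhibition plus 3 SD, cut at about 0.46% in these data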;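 also: 0% = TEM-1 with DMSO and 100% = TEM-1 with 100 µM potassium clavulanate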
# VIM-2 confirm 2 – confirmation of P. aeruginosa VIM-2 metallo-beta-lactamase inhibitors. inhibition, % at 5.6 µM. shares compounds with VIM-2 inh. actives 96% (n = 1,300). purified VIM-2, nitrocefin hydrolysis, epi-absorbance;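 active = inhibition of the VIM-2 beta-lactamase enzyme above about 11% from the earlier first-round screen, limit read from the data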;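 also: 0% = VIM-2 with DMSO and 100% = buffer wells without enzyme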
# The depositor's hits bear a star; . = no result shown. Shown are actives, neighbours in structure and some others; about 2.2% of the full set was active somewhere.
SMILES,IMP-1 inh-1,VIM-2 inh,Bcl-xL primary,GLD-1 TGE inh,EBV gp42 block,MEX-5 binding,IMP-1 inh-2,VIM-2 FRET inh,TEM-1 inh,VIM-2 confirm 2
O=C(NNS(=O)(=O)c1ccccc1)c1csc(-c2cccnc2)n1,-1,-1,-3,3,-4,-14,.,.,.,.
CNC(=O)C1CCN(S(=O)(=O)c2c(C)noc2/C=C/c2cccc(OC)c2)CC1,1,-2,-2,3,.,-1,.,.,.,.
O=C(N/N=C/c1cc2c3c(c1O)CCCN3CCC2)c1ccccc1O,-1,-1,.,.,24,-2,.,.,.,.
Cc1ccc(C)c(NC(=O)c2ccc3ccccc3n2)c1,-1,1,2,-4,-14,-1,.,.,.,.
CCc1ccc2c(COC(=O)C3CSC4(C)CCC(=O)N34)cc(=O)oc2c1 (stereo not drawn),.,.,1,2,.,.,.,.,.,.
COc1ccc(N(C)S(=O)(=O)c2ccc3c(c2)NC(=O)CC(=O)N3)c(OC)c1,-3,-6,-1,6,.,1,.,.,.,.
CCc1c(C)c(C#N)c2nc3ccccc3n2c1NC,-3,14*,3,-4,.,5,-4,1,-7,21*
CCCCNS(=O)(=O)NC(=O)C1=C(N2CCCC2)COC1=O,.,.,-2,-5,.,.,.,.,.,.
Cc1cc(=O)oc2cc(OCC(=O)Nc3ccc4[nH]c(=O)[nH]c4c3)ccc12,.,.,4,-2,.,-1,.,.,.,.
COc1ccc(-c2nn3c(-c4ccco4)nnc3s2)cc1OC,0,54*,10,5,2,-2,-4,-9,-12,56*
CC1(C)CC(NC(=O)COc2ccc3c4c(c(=O)oc3c2)CCCC4)CC(C)(C)N1,2,20*,4,5,.,4,-3,-2,-6,26*
CN(CCCNC(=O)c1cccn2c(=O)c3ccccc3nc12)Cc1ccccc1,-2,22*,0,3,-1,-1,-3,-3,-7,45*
NC(=O)c1cnn2c(C(F)(F)F)cc(-c3ccc(F)cc3)nc12,1,16*,9,6,-2,-2,-5,-1,-8,16*
CCN(CC)CCCNC(=O)c1cc2nc3c(c(C(F)(F)F)n2n1)CCc1ccccc1-3,-3,13*,-2,-7,1,1,-3,1,-4,15*
CCc1nc2cc(C)nn2c2nc3ccccc3n12,0,16*,4,10,-6,1,-3,4,-5,26*
Cc1cccc(C(=O)Nc2nnc(SCC(=O)NCc3ccco3)s2)c1,-1,18*,-1,3,.,-2,-3,37*,-7,24*
Cc1ccc(C(=O)N2CC(=O)NC(=O)C2)cc1,1,0,7,10,.,-2,.,.,.,.
CC(=O)Nc1cccc2c1C(=O)N(c1cccc(C)c1)C2=O,2,0,4,1,-21,2,.,.,.,.
CCOc1ccc(C(=O)Nc2ccc(N3CCN(C)CC3)cc2)cc1[N+](=O)[O-],-3,30*,7,5,-8,2,-2,-3,-7,58*
CCCCN(CC)CCNC(=O)c1cc2c(C)nc3ccccc3c2o1,-2,14*,6,-6,-15,1,-4,1,-7,17*
CCc1cc(=O)oc2c(C)c(OCC(=O)NC3CC(C)(C)NC(C)(C)C3)ccc12,-4,14*,0,-11,.,1,-2,-1,-9,22*
Cc1ccc(/C=c2\sc3nc(-c4cccnc4)nn3c2=O)cc1,-3,56*,13,-1,86*,-2,-2,65*,-5,60*
O=C(COc1ccc(Cl)cc1)Nc1c(-c2cccs2)nc2ccccn12,-4,-3,-5,-4,-15,2,.,.,.,.
CCCN(CC(=O)Nc1ccccc1OC)C(=O)c1ccncc1,-2,0,-1,0,.,-2,.,.,.,.
COC(=O)c1ccc(NC(=S)NNC(=O)c2ccccc2)cc1,0,-2,6,-2,-16,-2,.,.,.,.
SMILES,IMP-1 inh-1,VIM-2 inh,Bcl-xL primary,GLD-1 TGE inh,EBV gp42 block,MEX-5 binding,IMP-1 inh-2,VIM-2 FRET inh,TEM-1 inh,VIM-2 confirm 2
CCCc1cc(=O)oc2c(C)c(OCC(=O)N3CCC[C@@H]3C(=O)O)ccc12,-4,23*,0,1,.,0,-2,41*,-5,24*
COC(=O)c1ccc(CSc2ccc3nnc(-c4ccccn4)n3n2)o1,-4,21*,5,4,6,-2,-4,3,-5,38*
CCCCc1nnc(NC(=O)c2ccc3c(=O)n4c(nc3c2)CCC4)s1,.,.,7,5,.,1,.,.,.,.
COCCNC(=O)c1cc2c(=O)n(C)c3ccccc3c2n1C,-4,14*,6,4,2,0,-3,2,-7,22*
O=C(CSc1ccc2nnc(-c3ccccn3)n2n1)Nc1ccccc1,-2,0,7,1,.,1,.,.,.,.
COc1ccc(S(=O)(=O)Nc2cccc(-c3ccc4nncn4n3)c2)c(OC)c1,.,.,9,5,.,-1,.,.,.,.
O=C(COc1ccc2c3c(c(=O)oc2c1)CCC3)NCC1CCC(C(=O)O)CC1 (stereo not drawn),0,7,6,-6,.,-3,.,.,.,.
CN1CCN(C(=O)CCc2nc3ccccc3c(=O)[nH]2)CC1,-1,21*,3,-9,3,-2,-3,0,-6,42*
